# Screening results from PubChem.
# NPY-Y1 antag: NPY-Y1 receptor antagonists, primary screen, cell-based; HEK293-CNG Y1 cells, membrane potential fluorescence; NPY at EC95, then isoproterenol; inhibition, % at 3.6 µM; actives 1% (n = 200,000); AID 1040, 2008;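 active = inhibition above the campaign mean inhibition of all tested compounds plus 3 SD, cut at about 20% in these data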;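 note: 0% = DMSO wells given NPY plus isoproterenol and 100% = isoproterenol alone without NPY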
#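 Material: HEK293 Y1/CNG channel cell line | Also added: NPY (25 nM), isoproterenol (1 µM), Ro 20-1724 (25 µM) | Compound: One concentration, 3.6 µM, in 0.4% DMSO | Schedule: 3 h dye uptake, 1 h room-temperature compound, 45 min post-isoproterenol | Signal: Membrane-potential fluorescent dye readout | Read-out: % inhibition of NPY effect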
# NPY-Y2 PAM-ag: NPY-Y2 potentiators or agonists, primary screen, cell-based; Neuropeptide Y receptor type 2 (Homo sapiens), P49146; cells expressing NPY-Y2, potentiator/agonist read-out; activation, % at 3.6 µM; AID 1359, 2008; actives 0.45% (n = 220,000); in the data active = activation above about 27%;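 note: cells stimulated with NPY near EC25 plus isoproterenol at EC100; 0% = vehicle plus submaximal agonist and 100% = vehicle plus saturating agonist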
# NPY Y2 blocker: NPY-Y2 receptor antagonists, primary screen, cell-based; NPY-Y2 expressing cells, antagonist mode; actives 0.99% (n = 140,000); AID 793, 2007; Neuropeptide Y receptor type 2 (Homo sapiens), P49146; inhibition, % at 2.7 µM; in the data active = inhibition above about 17%;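 note: 0% = vehicle with agonist challenge and 100% = reference antagonist with challenge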
# Rad51 HR inh: human RAD51 strand exchange inhibitors, primary screen, biochemical, fluorescence; DNA repair protein RAD51 homolog 1 (Homo sapiens), Q06609; hRad51 DNA strand exchange, fluorescence dequenching; actives 0.085% (n = 200,000); inhibition, % at 10 µM;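 active = inhibition above 40% at the single screening dose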;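 note: 0% = DMSO control wells and 100% = blanks with heterologous ssDNA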
# Target sequence (Q06609 whole entry, looked up): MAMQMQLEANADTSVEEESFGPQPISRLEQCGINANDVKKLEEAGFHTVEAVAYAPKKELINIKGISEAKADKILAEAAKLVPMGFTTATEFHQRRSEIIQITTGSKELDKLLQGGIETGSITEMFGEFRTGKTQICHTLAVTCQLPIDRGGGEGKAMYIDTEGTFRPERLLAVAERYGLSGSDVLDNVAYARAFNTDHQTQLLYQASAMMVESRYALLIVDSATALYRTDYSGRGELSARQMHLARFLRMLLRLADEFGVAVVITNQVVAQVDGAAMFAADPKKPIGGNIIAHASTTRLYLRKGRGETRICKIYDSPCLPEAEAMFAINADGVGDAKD
#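 Assay system: Human Rad51 nucleoprotein filaments preassembled on unlabelled ssDNA | Reagent: Donor/quencher-labelled 47-bp dsDNA substrate | Doses: One concentration, 10 µM final | Times: 37 °C 15-min filament assembly, 30-min compound preincubation, 15-min exchange | Technique: Fluorescein emission 520 nm, excitation 485 nm | Benchmarks: Plate control and blank wells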
# NPY1 pot ag: NPY-Y1 receptor potentiators or agonists, primary screen, cell-based | NPY-Y1 expressing cells, potentiator/agonist activation | AID 1304, 2008 | actives 0.37% (n = 220,000) | activation, % at 3.6 µM | Neuropeptide Y receptor type 1 (Homo sapiens), P25929; in the data active = activation above about 33%, passing the limit was not always enough;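 note: cells stimulated with NPY at EC10 then isoproterenol at EC100; 0% = low agonist plus stimulus and 100% = saturating agonist plus stimulus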
# Measles CPE: compounds protecting cells from measles virus cytopathic effect, primary screen, measles RdRp inhibitor project, single point, MLSMR library, absorbance; Measles virus-infected cells, CPE protection; protection (pct of control), % at 4 µM; actives 1.5% (n = 140,000); AID 841, 2007; in the data active = protection mostly above about 24%, no sharp cut-off; inactive = mostly below about 26%
# * marks the source's active call; other numbers are inactive results; . = no result shown. Most compounds without a hit are left out; they make up all but 2.8% or so of the library.
SMILES,NPY-Y1 antag,NPY-Y2 PAM-ag,NPY Y2 blocker,Rad51 HR inh,NPY1 pot ag,Measles CPE
CCOC(=O)c1c(C)n(C)c2ccc(OC)c(NC(=O)CN3CCN(C(=O)c4ccco4)CC3)c12,-1,-3,2,2,3,26*
CCCOC(=O)c1ccc(NC(=O)c2ccccc2OC)cc1,21*,-35,.,-4,-49,.
CC1CN(S(=O)(=O)c2cccc(C(=O)Nc3ccc(S(=O)(=O)Nc4ncccn4)cc3)c2)CC(C)O1 (centres undefined),4,-8,.,-1,7,.
O=C(O)CCc1ccc(-c2ccc(Cl)cc2)o1,17,-29,15,-1,-36,9
c1ccc(Cc2nnc3sc(-c4ccccn4)nn23)cc1,5,-3,7,-4,-25,62*
Nc1c(C(=O)OCC(=O)NCc2ccccc2)[nH]c(=O)[nH]c1=O,.,-11,.,-12,3,.
COc1ccc(CN2CCN(c3ccccn3)CC2)c(OC)c1,-4,-23,7,-34,-15,14
O=C(CNC1CCCCCC1)Nc1ccc(N2CCCC2)cc1,-5,-10,6,.,17,4
COc1ccc(CN(C)C(C)C(=O)Nc2ccc(S(=O)(=O)N3CCCC3)cc2)c(OC)c1OC (centres undefined),4,20,.,-4,5,.
O=C1c2ccccc2-c2cccc(C(=O)N3CCCCCC3)c21,18,18,11,.,-3,29*
O=C1/C(=C/c2ccc(Cl)cc2)NC(=S)N1Cc1cccnc1,-8,6,.,-4,8,.
Cc1ccc2cc3cc(C(=O)NCc4ccc5c(c4)OCO5)oc3nc2c1,5,-12,11,.,12,34*
O=C(O)CSc1c(-c2cccs2)[nH]c2ccccc12,12,14,2,5,12,40*
COc1ccc(CNC(=O)C2CCCN(Cc3nc(-c4cccc(C)c4)oc3C)C2)cc1 (centres undefined),3,-23,.,37,-22,.
CC(C)c1ccc(NC(=O)c2csnn2)cc1,4,1,-3,-3,31,7
Cc1ccc2c(c1)C(=O)CCCCC(=O)N2,.,3,.,-2,-6,.
Cc1ccccc1-n1nnnc1SCc1cc(=O)n2ccsc2n1,-1,10,.,-5,5,.
COCCCNCC(O)COc1cccc2[nH]c(C)cc12 (centres undefined),-14,101*,.,27,108*,.
O=C(c1cccc(C(F)(F)F)c1)C1CCCN(Cc2cccc(OCCO)c2)C1 (centres undefined),4,-13,.,.,-7,.
CC(CNC(=O)C(C)C)NC(=O)C(C)C (centres undefined),1,3,0,15,-12,27*
Cc1cc(NC(=O)c2ccc3nc(C)sc3c2)no1,1,-3,-2,0,8,60*
Cc1cccc(NC(=O)C2SC(=Nc3c(C)cccc3C)C(C(=O)N3CCOCC3)=C2N)c1 (centres undefined),-1,-8,0,-2,4,12
CCCn1c(SCC(=O)Nc2sc(C)c(C)c2C(=O)OCC)nc2c1c(=O)n(C)c(=O)n2C,1,-2,-4,-2,2,31*
C/C(=N\NS(=O)(=O)c1ccccc1)c1ccc2c(c1)OCCO2,6,-12,4,.,-25,11
S=C(NC1CCCCC1)NC1CC2CCC(C1)N2Cc1ccccc1 (centres undefined),1,3,.,0,7,.
SMILES,NPY-Y1 antag,NPY-Y2 PAM-ag,NPY Y2 blocker,Rad51 HR inh,NPY1 pot ag,Measles CPE
Clc1ccc(Cn2c(-c3cccnc3Cl)nc3ccccc32)cc1,4,4,10,1,3,33*
CCn1c(SCC(=O)N/N=C/c2c[nH]c3ccccc23)nnc1-c1ccc(C(C)(C)C)cc1,-9,44*,6,2,49*,10
Cc1ccc(-c2cnc(NCc3cc4c(cc3[N+](=O)[O-])OCO4)n2C)cc1C,-16,88*,.,-14,102*,.
CCCc1[nH]nc2c1C(c1ccc(OC(=O)N3CCOCC3)c(OC)c1)C(C#N)=C(N)O2 (centres undefined),-3,4,3,-2,3,8
N#C/C(N)=C(/C#N)N=Cc1cccc(Cl)c1,.,-13,.,5,-4,.
C1=CCC(/C=N/n2cnnc2)CC1 (centres undefined),3,6,2,-3,-2,31*
c1ccc(CSc2nc3ccccc3[nH]2)cc1,.,0,.,6,4,.
O=C1NC(c2ccccc2)=C(c2ccccc2)C1=O,-3,-4,1,-27,-5,45*
O=C(CN1CCN(c2ccccc2O)CC1)NCCCc1ccccc1,10,-16,.,8,-15,.
O=C(NCCc1nc(-c2ccccc2)cs1)c1ccc(Br)cc1,2,-14,7,2,-24,5
CC(=O)N(CCCN1CCOCC1)Cc1ccncc1,17,-4,0,0,0,57*
CC(C)Sc1oc(-c2ccco2)nc1S(=O)(=O)c1ccccc1,1,-4,3,1,-17,30*
Cc1cc(C)n(-c2nc3c(c(=O)[nH]c(=O)n3C)n2Cc2ccc(F)cc2)n1,-2,21,1,66*,-8,4
CC(C)(C)c1nc[nH]c(=O)c1Br,-3,3,3,.,4,13
Cc1ccc(C)c(NC(=O)Cc2nc(CCl)cs2)c1,-2,-3,4,14,8,8
COc1ccc(-n2cc(CNCCCN3CCCC3=O)c(-c3ccccc3Cl)n2)cc1,20*,-7,.,-2,-2,.
COc1cccc2sc(Nc3nc(-c4ccncc4)cs3)nc12,-14,35*,.,.,40*,.
CCn1nnnc1SCC(=O)NC1CCCC1,1,2,0,-9,16,1
CS(=O)(=O)Nc1ccc(C2=NN(C(=O)c3ccco3)C(c3ccccc3F)C2)cc1 (centres undefined),-2,18,.,8,18,.
Cc1ccc(Cn2c(SCCN3CCCCC3)nc3c2c(=O)n(C)c(=O)n3C)cc1,2,-4,4,-3,13,10
